Source: PubChem BioAssay (Sanford-Burnham Center for Chemical Genomics)
CXCR6 inh: CXCR6 receptor inhibitors, primary screen, cell-based, beta-arrestin, luminescence, CHO-K1 PathHunter, 1536-well; inhibition, % at 20 µM; actives 0.36% (n = 360,000); in the data active = inhibition above about 34%, passing the limit was not always enough;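 also: antagonist mode with CXCL16 agonist at 10 nM final; 0% = 10 nM CXCL16 with DMSO and 100% = unstimulated wells without agonist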
EBI2 block: EBI2 receptor antagonists, beta-arrestin recruitment, primary screen, cell-based, luminescence, 7a,25-OHC stimulation, uHTS | 7a,25-OHC stimulated | AID 651636, 2012 | G-protein coupled receptor 183 (Homo sapiens), P32249 | actives 0.81% (n = 360,000) | inhibition, % at 5 µM; in the data active = inhibition above about 38%;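 also: enzyme fragment complementation signal reports receptor beta-arrestin coupling in cells; 0% = agonist plus DMSO wells and 100% = wells without agonist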
APJ antag: antagonists of human apelin receptor APJ, primary screen, CHO-K1 cells, beta-arrestin complementation, luminescence; inhibition, % at 20 µM; actives 0.32% (n = 330,000); AID 2521, 2010;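 active = inhibition above about 40% at 20 µM, limit read from the data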;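 also: cells challenged with 10 nM apelin-13 agonist together with compound; plate controls were apelin-13 plus DMSO wells for no effect and DMSO wells lacking apelin-13 for full effect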
APJ ag: agonists of human apelin receptor APJ, primary screen, CHO-K1 cells, PathHunter beta-arrestin, luminescence | P35414 | 0% DMSO wells, 100% apelin | activation, % at 20 µM | actives 0.11% (n = 330,000) | AID 2520, 2010;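 active = activation more than six SD over the plate average, tested at 20 µM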;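 also: 0% = DMSO alone and 100% = apelin-13 at 10 nM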
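Assay system: engineered CHO-K1 APJ arrestin reporter cells; Amount: 1000 CHO-K1 reporter cells seeded per well; Dosing: one dose, 20 µM compound, 1% DMSO; Times: compound stimulation 90 min at 25 °C, detection 60 min; Measured by: luminescent beta-gal fragment complementation, chemiluminescent substrate; Read-out: APJ–arrestin association signal; Controls: DMSO vs Apelin-13 10 nM.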
CCR6 antag: CCR6 receptor antagonists, primary screen, cell-based, CHO-K1, luminescence, beta-arrestin, uHTS. CHO-K1 CCR6 PathHunter beta-arrestin, CCL20-stimulated. inhibition, % at 20 µM. actives 0.49% (n = 340,000). AID 493098, 2011;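 active = compounds whose inhibition of the agonist-driven luminescence signal at 20 µM reaches about 50%, limit read from the data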;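 also: cells stimulated with CCL20 at 14 nM final; plate controls were DMSO with CCL20 for no effect and DMSO without agonist for full effect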
Target sequence (P51684 whole entry, looked up): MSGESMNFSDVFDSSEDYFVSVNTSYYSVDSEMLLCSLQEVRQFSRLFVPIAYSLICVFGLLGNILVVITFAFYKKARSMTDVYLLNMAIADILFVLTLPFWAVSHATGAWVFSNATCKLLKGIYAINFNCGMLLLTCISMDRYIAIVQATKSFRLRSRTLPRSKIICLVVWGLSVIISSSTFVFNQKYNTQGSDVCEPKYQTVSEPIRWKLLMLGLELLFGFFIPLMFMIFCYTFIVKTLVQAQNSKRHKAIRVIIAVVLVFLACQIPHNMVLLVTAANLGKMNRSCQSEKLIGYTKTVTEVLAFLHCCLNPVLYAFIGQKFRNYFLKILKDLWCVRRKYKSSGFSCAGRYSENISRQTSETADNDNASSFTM
The depositor's hits bear a star; / = no result given. Rows were chosen to be rich in hits. Some 1.5% of all compounds tested hit in one or more screens of this group.

SMILES	CXCR6 inh	EBI2 block	APJ antag	APJ ag	CCR6 antag
COC(=O)c1cc(=O)n(Cc2ccco2)c(=Nc2ccc(F)c(Cl)c2)s1	8	55*	26	0	11
Cc1ccc(-n2c(=O)c3ccc(C(=O)NCc4ccco4)cc3n(Cc3ccccc3C#N)c2=O)cc1	35	14	86*	-13	35
COC(=O)c1ccc(CNc2ccc(C(C)=O)cc2)cc1	-5	2	/	/	/
CCn1nc([N+](=O)[O-])c(C(C#N)c2nc3cc(C(F)(F)F)ccc3s2)c(Cl)c1=O (configuration not stated)	38	6	56*	-11	52*
COC(=O)C1=C(CN2CCN(C)CC2)NC(=O)NC1c1cc(C)ccc1C (configuration not stated)	-5	-14	22	0	-12
CS(=O)(=O)N1CCCC(C(=O)NCCc2ccc(Cl)cc2)C1 (configuration not stated)	4	7	10	-2	14
COC(=O)c1cc2c(C)nn(-c3ccccc3)c2s1	-6	9	-2	-1	-7
COc1ccc(C(=O)/C=C/C(=O)N(CC(=O)NC2CCCCC2)Cc2ccc(F)cc2)c(O)c1	60*	30	/	/	98*
O=C(c1ccc(F)cc1)N1CCN(Cc2ccccc2)CC1	-4	9	-1	-1	-1
CC1=NNC(=O)/C1=C\c1cn(-c2ccccc2)nc1-c1ccc(F)cc1	-4	86*	/	/	9
O=C(COc1ccc(Cl)cc1)N1CCN(c2ccc([N+](=O)[O-])c(N3CCCCC3)c2)CC1	2	78*	17	-4	10
Cc1ccc(/C=C2\SC(N3CCCCC3)=NC2=O)cc1	12	81*	2	3	3
CC(=O)OC[C@@H]1CN(Cc2ccccc2)C[C@H](n2cnc3c(Nc4ccccc4)ncnc32)O1	2	7	/	/	/
CC(C)(C)c1ccc(C(=O)N2CCOC23CCCCC3)cc1	-2	-1	/	/	/
CC(C)[C@@H](NC(=O)OC(C)(C)C)c1cc(C(=O)c2c(-c3ccccc3)[nH]c3ccccc23)c(N)s1	/	11	/	/	/
Cc1c(C(=O)NC(=S)Nc2ccc3c4c(cccc24)CC3)cccc1[N+](=O)[O-]	28	18	4	-3	67*
Cc1c(N=NC2=C(O)CCCC2=O)c(=O)n(-c2ccccc2)n1C	49*	7	12	-3	70*
O=C1Nc2ccccc2C1=Nc1ccc2[nH]c3ccccc3c2c1	12	-2	/	/	15
Cc1[nH]c2ccccc2c1CC#N	2	-8	12	-2	11
CCCN1CCN(C(=O)c2cc3c(s2)-c2ccccc2OC3)CC1	-2	88*	10	-2	10
O=P(NC1CCCCC1)(c1ccccc1)c1ccccc1	-1	1	/	/	6
CCOC(=O)C(=Cc1ccc(OCc2ccc([N+](=O)[O-])cc2)c(OC)c1)C(=O)OCC	9	54*	-2	-2	9
CC1=NN(c2ccc(Br)cc2)C(=O)/C1=C/c1cccs1	6	57*	3	-1	12
O=C(Cn1cc(COc2ccc3ccccc3c2)nn1)NS(=O)(=O)c1cccc(OC(F)F)c1	-12	9	/	/	/
O=C1C=CC(=O)N1c1ccccc1N1C(=O)C=CC1=O	72*	25	/	/	108*
SMILES	CXCR6 inh	EBI2 block	APJ antag	APJ ag	CCR6 antag
COc1cc(-n2nc(C)c3c2OC(N)=C(C#N)C3c2ccccc2)c(Cl)c(Br)c1O (configuration not stated)	22	7	34	-7	70*
COc1ccc(NC(=O)N2CCCC(c3nc(-c4ccc(C(C)C)cc4)no3)C2)cc1 (configuration not stated)	10	72*	-24	3	4
O=C(Sc1cccc2cccnc12)c1ccc(F)cc1	/	/	44*	-8	/
CCCn1nnc(NC(=S)NC(=O)c2ccc(-c3ccc(Br)cc3)o2)n1	31	8	14	-9	59*
Cc1cccc2c1N(C)C(=O)C2=O	-2	-8	3	0	-15
O=C1C=C(c2c(O)ccc3ccccc23)c2ccccc2C1=O	46*	-30	/	/	47
O=C(NC(=S)Nc1ccccc1Cl)c1cncc(C#Cc2ccccc2)c1	31	15	29	-3	46
COC(=O)c1ccc2nc(C3CCCCC3)c(CC(C)(C)C)n2c1	3	5	/	/	/
O=C(/C=C/c1cccs1)c1ccc([N+](=O)[O-])cc1	-28	1	-26	2	2
CCOC(=O)C1=C(CSc2nccn2C)NC(=O)NC1c1cc(C)ccc1C (configuration not stated)	7	5	-17	-4	5
FC(F)(F)C1=Nc2cccc3cccc(c23)N1	62*	-5	-41	12	80*
O=C1Nc2ccc(Br)cc2/C1=C/C(=O)c1ccc2c(c1)OCO2	23	85*	-13	6	40
CCNC(=O)C1(C)CCN(C(=O)c2ccccc2F)C1 (configuration not stated)	-1	-4	/	/	/
CC(=O)c1nn(-c2ccccc2)cc1C(=O)c1ccc(C)cc1	-4	56*	-13	-1	14
Cc1c(C(=O)NC(=S)Nc2ccc(NC(=O)c3cccs3)cc2)cccc1[N+](=O)[O-]	17	-4	21	-6	58*
CN1C(=O)/C(=C/c2ccc(O)c([N+](=O)[O-])c2)NC1=S	24	14	45*	-10	48
Fc1ccccc1N1CCN(C(c2ccnc3ccccc23)c2nnnn2-c2ccc3c(c2)OCCO3)CC1 (configuration not stated)	12	13	/	/	/
CC(=O)C1=CCC(c2ccc(C)cc2)N(S(=O)(=O)c2ccc(Cl)cc2)C1 (configuration not stated)	-2	16	/	/	/
CC(=O)N[C@@H]1C=C[C@@H](CC(=O)NCc2ccc(Cl)cc2)O[C@@H]1CO	/	-7	/	/	/
Cc1cccnc1C(NC(=O)C1CCN(CCCOc2ccccc2)CC1)c1ccc(F)cc1 (configuration not stated)	10	4	/	/	/
CCc1nc2ccc(C(=O)Nc3cccc(OC)c3)cn2c1N(C)Cc1ccc(OC)cc1	6	25	/	/	/
O=C(COc1ccccc1)NC(=S)Nc1cccc2c(O)cccc12	-3	-15	/	/	/
Oc1ccc(CN2CCN(Cc3ccccc3)CC2)c2cccnc12	27	68*	14	-6	17
Cc1cc2nc(-c3ccc(C#N)cc3)c(Cc3ccsc3)n2c(C)c1Br	-9	10	/	/	/
CCOC(=O)C1=C(N)N(c2ccccc2Oc2ccccc2)C(=O)C1	30	-4	9	0	12
